Measurements published in ChEMBL document CHEMBL3351896, “Small Molecule that Reverses Dexamethasone Resistance in T-cell Acute Lymphoblastic Leukemia (T-ALL)” (ACS Med Chem Lett, 2014).
Activity calls are given as the source filed them. The calls are words filed in the database; no cut-off is given here.

Columns and labels:
Type in all cases: functional, cell-based
CUTLL1 [1] = experiment: Effect on PAICS gene expression in human CUTLL1 cells in presence of 1 uM dexamethasone at 30 uM after 24 hrs by microarray method
In short: (§1)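 CUTLL1 T-ALL cells exposed 24 h to vehicle (DMSO), dexamethasone alone (1 μM), test agent alone (30 μM), or dexamethasone (1 μM) plus test agent (30 μM), in triplicate. Expression profiled by microarray. Leading-edge genes from GSEA were compared between the dexamethasone-plus-agent and dexamethasone-alone groups, using glucocorticoid-regulated gene sets from ALL patients on glucocorticoid therapy.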

CUTLL1 [2] = experiment: Effect on CHAF1A gene expression in human CUTLL1 cells in absence of 1 uM dexamethasone at 30 uM after 24 hrs by microarray method; in short: as §1
CUTLL1 [3] = experiment: Increase in GR expression in human CUTLL1 cells at < 25 uM after 24 hrs by Western blotting method
CUTLL1 [4] = experiment: Increase in GR expression in human CUTLL1 cells at 50 uM after 6 hrs by Western blotting method
In short: (§2)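 CUTLL1 cells exposed to compound (25 or 50 μM) alone, with 1 μM dexamethasone, or with dexamethasone plus 1 μM RU486, for 6 or 24 h. GR measured as protein by Western blot and as transcript by RT-qPCR.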

CUTLL1 [5] = experiment: Effect on NHP2 gene expression in human CUTLL1 cells in absence of 1 uM dexamethasone at 30 uM after 24 hrs by microarray method; in short: as §1
CUTLL1 [6] = experiment: Increase in GR expression in human CUTLL1 cells at 50 uM after 6 hrs by RT-qPCR method; in short: as §2
CUTLL1 [7] = experiment: Effect on USP1 gene expression in human CUTLL1 cells in presence of 1 uM dexamethasone at 30 uM after 24 hrs by microarray method
In short: (§3)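 Human CUTLL1 T-ALL cells exposed for 24 h to vehicle (DMSO), dexamethasone alone (1 μM), test compound alone (30 μM), or dexamethasone 1 μM plus compound 30 μM, each in triplicate. Expression profiled by microarray. Glucocorticoid-regulated gene sets from ALL patients on glucocorticoid therapy scored by GSEA. Leading-edge genes compared between the combination and dexamethasone alone.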

CUTLL1 [8] = experiment: Effect on NXT1 gene expression in human CUTLL1 cells in presence of 1 uM dexamethasone at 30 uM after 24 hrs by microarray method; in short: as §1
CUTLL1 [9] = experiment: Effect on FKBP5 gene expression in human CUTLL1 cells in presence of 1 uM dexamethasone at 30 uM after 24 hrs by microarray method; in short: as §1
CUTLL1 [10] = experiment: Effect on RPS14 gene expression in human CUTLL1 cells in presence of 1 uM dexamethasone at 30 uM after 24 hrs by microarray method; in short: as §3
CUTLL1 [11] = experiment: Increase in GR expression in human CUTLL1 cells at < 25 uM after 24 hrs by RT-qPCR method
[12] = Growth inhibition of human CUTLL1 cells in presence of 1 uM dexamethasone after 48 hrs by alamar blue assay; details: CUTLL1, 48 h
In short: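 CUTLL1 cells given compound alone or with dexamethasone 1 μM. Growth inhibition measured by alamar blue after 48 h.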

CUTLL1 [13] = experiment: Effect on E2F7 gene expression in human CUTLL1 cells in presence of 1 uM dexamethasone at 30 uM after 24 hrs by microarray method; in short: as §1
CUTLL1 [14] = experiment: Effect on TSR1 gene expression in human CUTLL1 cells in presence of 1 uM dexamethasone at 30 uM after 24 hrs by microarray method; in short: as §3
CUTLL1 [15] = experiment: Growth inhibition of human CUTLL1 cells with low GR expression levels at 50 uM after 48 hrs by alamar blue assay
In short: (§4)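 Human CUTLL1 T-ALL cells engineered to express high (overexpressed) or low (knockdown) glucocorticoid receptor levels. Exposed to compound alone or with 1 μM dexamethasone. Alamar blue growth inhibition read after 48 h.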

CUTLL1 [16] = experiment: Effect on ATAD2 gene expression in human CUTLL1 cells in absence of 1 uM dexamethasone at 30 uM after 24 hrs by microarray method; in short: as §1
CUTLL1 [17] = experiment: Effect on RANBP1 gene expression in human CUTLL1 cells in presence of 1 uM dexamethasone at 30 uM after 24 hrs by microarray method; in short: as §3
CUTLL1 [18] = experiment: Effect on TSC22D3 gene expression in human CUTLL1 cells in presence of 1 uM dexamethasone at 30 uM after 24 hrs by microarray method; in short: as §3
CUTLL1 [19] = experiment: Effect on ATAD2 gene expression in human CUTLL1 cells in presence of 1 uM dexamethasone at 30 uM after 24 hrs by microarray method; in short: as §1
CUTLL1 [20] = experiment: Potentiation of dexamethasone-induced cytotoxicity against human CUTLL1 cells with low GR expression levels at 50 uM after 48 hrs by alamar blue assay; in short: as §4
CUTLL1 [21] = experiment: Effect on HELLS gene expression in human CUTLL1 cells in presence of 1 uM dexamethasone at 30 uM after 24 hrs by microarray method; in short: as §1
CUTLL1 [22] = experiment: Effect on PAICS gene expression in human CUTLL1 cells in absence of 1 uM dexamethasone at 30 uM after 24 hrs by microarray method; in short: as §1
CUTLL1 [23] = experiment: Effect on PCNA gene expression in human CUTLL1 cells in absence of 1 uM dexamethasone at 30 uM after 24 hrs by microarray method; in short: as §1
CUTLL1 [24] = experiment: Effect on BTG1 gene expression in human CUTLL1 cells in absence of 1 uM dexamethasone at 30 uM after 24 hrs by microarray method; in short: as §1
CUTLL1 [25] = experiment: Effect on RUVBL1 gene expression in human CUTLL1 cells in absence of 1 uM dexamethasone at 30 uM after 24 hrs by microarray method; in short: as §3
CUTLL1 [26] = experiment: Growth inhibition of human CUTLL1 cells at 12.5 to 50 uM in presence of 1 uM dexamethasone and 1 uM […] and glucocorticoid receptor antagonist RU486 after 48 hrs by alamar blue assay
In short: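 CUTLL1 cells treated for 48 h with compound, with or without dexamethasone 1 μM and RU486 1 μM. Growth inhibition read out by alamar blue.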

CUTLL1 [27] = experiment: Effect on DSCC1 gene expression in human CUTLL1 cells in presence of 1 uM dexamethasone at 30 uM after 24 hrs by microarray method; in short: as §1
CUTLL1 [28] = experiment: Effect on PFAS gene expression in human CUTLL1 cells in presence of 1 uM dexamethasone at 30 uM after 24 hrs by microarray method; in short: as §3
CUTLL1 [29] = experiment: Effect on RPS14 gene expression in human CUTLL1 cells in absence of 1 uM dexamethasone at 30 uM after 24 hrs by microarray method; in short: as §3
CUTLL1 [30] = experiment: Effect on CDC45 gene expression in human CUTLL1 cells in presence of 1 uM dexamethasone at 30 uM after 24 hrs by microarray method; in short: as §1
CUTLL1 [31] = experiment: Effect on ZWINT gene expression in human CUTLL1 cells in presence of 1 uM dexamethasone at 30 uM after 24 hrs by microarray method; in short: as §3
CUTLL1 [32] = experiment: Increase in GR expression in human CUTLL1 cells at 25 to 50 uM in presence of 1 uM dexamethasone after 24 hrs by Western blotting method; in short: as §2
CUTLL1 [33] = experiment: Effect on FEN1 gene expression in human CUTLL1 cells in presence of 1 uM dexamethasone at 30 uM after 24 hrs by microarray method; in short: as §1

With `Nc1ncc(-c2ccncc2)c(C2CC2)n1` the Activity (CUTLL1 [1]) was “Active”, the Activity (CUTLL1 [2]) was “inactive” and the Activity (CUTLL1 [3]) was “inactive”. The Activity (CUTLL1 [4]) was “Active”, the Activity (CUTLL1 [5]) was “inactive” and the Activity (CUTLL1 [6]) was “inactive”. The Activity (CUTLL1 [7]) was “Active”, the Activity (CUTLL1 [8]) was “Active” and the Activity (CUTLL1 [9]) was “Active”. The Activity (CUTLL1 [10]) was “Active”, the Activity (CUTLL1 [11]) was “inactive” and the EC50 [12] was 28 µM. For the same molecule, the Activity (CUTLL1 [13]) was “Active”, the Activity (CUTLL1 [14]) was “Active” and the “growth inhibition (GI)” value (CUTLL1 [15]) was “inactive”. For the same molecule, the Activity (CUTLL1 [16]) was “inactive”, the Activity (CUTLL1 [17]) was “Active” and the Activity (CUTLL1 [18]) was “Active”. For the same molecule, the Activity (CUTLL1 [19]) was “Active”, the Activity (CUTLL1 [20]) was “Active” and the Activity (CUTLL1 [21]) was “Active”. The Activity (CUTLL1 [22]) was “inactive”, the Activity (CUTLL1 [23]) was “inactive” and the Activity (CUTLL1 [24]) was “inactive”. For the same molecule, the Activity (CUTLL1 [25]) was “inactive”, the “growth inhibition (GI)” value (CUTLL1 [26]) was “inactive” and the Activity (CUTLL1 [27]) was “Active”. For the same molecule, the Activity (CUTLL1 [28]) was “Active”, the Activity (CUTLL1 [29]) was “inactive” and the Activity (CUTLL1 [30]) was “Active”. The Activity (CUTLL1 [31]) was “Active”, the Activity (CUTLL1 [32]) was “Active” and the Activity (CUTLL1 [33]) was “Active”.
